Screening data: PubChem, several laboratories
NSD2 inh – inhibitors of human histone methyltransferase NSD2. O96028. NSD2 peptide methylation, AlphaScreen, 120 min. inhibition, % at 12.5 µM. 310,000 tested, 0.54% active
Target sequence (O96028 whole entry, looked up): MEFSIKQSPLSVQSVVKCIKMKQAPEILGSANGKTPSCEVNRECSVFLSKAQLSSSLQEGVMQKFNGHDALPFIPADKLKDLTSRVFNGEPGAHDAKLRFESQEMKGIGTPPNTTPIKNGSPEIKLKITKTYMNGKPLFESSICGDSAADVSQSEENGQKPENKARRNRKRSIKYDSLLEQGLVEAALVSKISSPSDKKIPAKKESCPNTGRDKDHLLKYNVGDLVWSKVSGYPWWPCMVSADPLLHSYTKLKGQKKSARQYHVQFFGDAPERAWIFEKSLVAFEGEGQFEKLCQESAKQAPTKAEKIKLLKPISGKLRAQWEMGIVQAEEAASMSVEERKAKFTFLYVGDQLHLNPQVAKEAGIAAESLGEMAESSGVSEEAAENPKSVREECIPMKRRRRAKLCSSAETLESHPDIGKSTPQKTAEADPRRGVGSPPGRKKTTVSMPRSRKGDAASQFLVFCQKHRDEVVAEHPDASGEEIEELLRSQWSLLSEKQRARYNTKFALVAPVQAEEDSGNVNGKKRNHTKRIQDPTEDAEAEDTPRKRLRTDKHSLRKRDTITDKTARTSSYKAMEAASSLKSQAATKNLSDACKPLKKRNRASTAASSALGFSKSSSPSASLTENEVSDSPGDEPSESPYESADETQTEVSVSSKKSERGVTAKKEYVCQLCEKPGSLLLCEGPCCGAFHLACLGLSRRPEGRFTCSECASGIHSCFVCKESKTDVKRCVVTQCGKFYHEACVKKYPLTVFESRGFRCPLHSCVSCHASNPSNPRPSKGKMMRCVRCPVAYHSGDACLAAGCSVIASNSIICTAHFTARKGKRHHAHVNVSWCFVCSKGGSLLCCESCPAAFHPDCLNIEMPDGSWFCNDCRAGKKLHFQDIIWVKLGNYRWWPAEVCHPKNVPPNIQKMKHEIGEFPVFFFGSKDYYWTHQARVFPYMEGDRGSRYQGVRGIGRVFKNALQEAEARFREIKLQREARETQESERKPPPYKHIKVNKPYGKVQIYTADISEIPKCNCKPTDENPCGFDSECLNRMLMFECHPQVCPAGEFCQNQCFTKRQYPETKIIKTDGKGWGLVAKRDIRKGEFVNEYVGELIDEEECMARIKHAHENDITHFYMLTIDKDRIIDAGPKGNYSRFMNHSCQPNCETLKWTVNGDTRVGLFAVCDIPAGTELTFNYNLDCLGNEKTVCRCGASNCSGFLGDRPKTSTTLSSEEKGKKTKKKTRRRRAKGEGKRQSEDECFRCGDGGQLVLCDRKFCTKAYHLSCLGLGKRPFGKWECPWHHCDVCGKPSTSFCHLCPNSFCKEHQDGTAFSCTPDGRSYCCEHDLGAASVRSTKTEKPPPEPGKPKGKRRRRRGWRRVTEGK
NS3 helicase inh – blocks Hepatitis C virus NS3 helicase unwinding | 290,000 tested, 0.56% active | inhibition, % at 10.9 µM | NS3 helicase DNA unwinding, Cy5 molecular beacon fluorescence;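 active means inhibition above the mean of all tested compounds plus 3 SD, set per campaign, cut at about 35% in these data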;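 further: 0% = DMSO wells and 100% = thioflavine S control wells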
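Compound dosing – single dose, 10.9 µM nominal final, DMSO 0.8% final · System – NS3 helicase fragment of HCV · Buffer or medium – MOPS pH 6.5, MgCl2, DTT, Tween20, BSA · Signal – Cy5 beacon fluorescence read at start and 1 h · Also added – annealed dual-labelled DNA beacon duplex, ATP-started · Schedule – 1 h at 25 °C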
DNMT1 block – blocks human DNA methyltransferase DNMT1; 360,000 tested, 0.83% active; inhibition (reported as % activation of signal), % at 10 µM; AID 588458; DNMT1 molecular beacon, Hinp1I cleavage, fluorescence; P26358
Casp6 inh – inhibitors of human caspase-6 | P55212 | purified caspase-6, Z-VEID-R110 cleavage fluorescence | inhibition, % at 12.5 µM | 350,000 tested, 0.53% active | AID 686996;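 active means mean inhibition across replicates at least about 35%, with every replicate also reaching that limit, limit read from the data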;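 further: 0% = median of neutral control wells and 100% = no fluorescence left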
Starred values were filed as active, the others as inactive. The list is not random: actives were taken first. Their share in the collection is about 1.5%. Unless noted, no stated cut-off is given here; in the data, active means inhibition above about 50%; inactive means the rest.

What do the screens show for `C[n+]1c2ccccc2nc2ccc(NCCO)cc21`?
NSD2 inh: 101.2*; NS3 helicase inh: 21.5; DNMT1 block: 25.4; Casp6 inh: 82.5*

How did NC(=O)c1ccc(N=Cc2c(O)n(Cc3ccco3)c(=O)[nH]c2=O)cc1 do in these assays?
NSD2 inh: 0.1; NS3 helicase inh: 9.7; DNMT1 block: 61.5*; Casp6 inh: 11.5

How did COc1ccc(Cc2nccc3cc(OC)c(OC)cc23)cc1OC do in these assays?
NS3 helicase inh: -8.2; DNMT1 block: -4.5; Casp6 inh: 53.9*

Results for CNc1ccc2nc3ccccc3[n+](C)c2c1 ?
NSD2 inh: 81.3*; NS3 helicase inh: 18.2; DNMT1 block: 38.1; Casp6 inh: 95.0*

How did N#Cc1cccc(-c2ccc([C@H]3[C@H]4CN(C(=O)Cc5ccncc5)CCCCN4[C@H]3CO)cc2)c1 do in these assays?
Casp6 inh: 3.1

How did O=c1[nH]c(=O)n(Cc2ccco2)c(O)c1/C=N/N1CCCCCC1 do in these assays?
NSD2 inh: 3.1; NS3 helicase inh: 15.1; DNMT1 block: 10.5; Casp6 inh: -1.6

Results for Cc1c(N=Nc2c(O)[nH]c(=O)[nH]c2=O)c(=O)n(-c2ccccc2)n1C ?
NSD2 inh: -6.1; NS3 helicase inh: -0.1; DNMT1 block: 0.0; Casp6 inh: 40.8*

Results for CN1C(=O)/C(=C/C=C/c2ccco2)C(=O)NC1=S ?
NS3 helicase inh: 32.9; DNMT1 block: 93.6*; Casp6 inh: 76.0*

What do the screens show for `O=C(Cc1cccnc1)N1CCCCN2[C@H](CO)[C@@H](c3ccc(/C=C/c4ccccc4)cc3)[C@@H]2C1`?
Casp6 inh: 0.5

How did CCOC(=O)C1CCN(/C=C2/C(=O)NC(=O)N(Cc3ccco3)C2=O)CC1 do in these assays?
NSD2 inh: 21.8; NS3 helicase inh: 20.8; DNMT1 block: 28.6; Casp6 inh: 55.0*

Results for O=C1NC(=O)N(Cc2ccc(F)cc2)C(=O)/C1=C/c1cccs1 ?
NSD2 inh: 18.5; NS3 helicase inh: 3.1; DNMT1 block: 14.5

What do the screens show for `Cc1ccc(/C=C2\C(=O)NC(=O)N(Cc3ccccc3Cl)C2=O)o1`?
NSD2 inh: 4.4; NS3 helicase inh: 19.3; DNMT1 block: 8.3; Casp6 inh: 50.6*

Results for O=C(O)c1ccc([N+](=O)[O-])c([N+](=O)[O-])c1 ?
NSD2 inh: -0.3; DNMT1 block: 10.6; Casp6 inh: 40.8*

What do the screens show for `O=C(Cc1cccnc1)N1CCCCN2[C@@H](CO)[C@@H](c3ccc(C#CC4CC4)cc3)[C@@H]2C1`?
Casp6 inh: 0.5

Results for O=C1NC(=O)N(Cc2ccco2)C(=O)/C1=C/C=C/c1ccco1 ?
NS3 helicase inh: 32.8; DNMT1 block: 97.4*; Casp6 inh: 88.2*

How did Cc1nc2c(=O)n(C)c(=O)nc-2n(C)n1 do in these assays?
NS3 helicase inh: 4.2; DNMT1 block: 128.4*

Results for COc1ccc(/C=C2/C(=O)NC(=O)N(Cc3ccco3)C2=O)cc1 ?
NS3 helicase inh: 24.8

Results for O=C(COC(=O)Cc1ccccc1)Nc1cc(S(=O)(=O)N2CCCCC2)ccc1Cl ?
NSD2 inh: 0.2; DNMT1 block: -1.7; Casp6 inh: 70.8*

Results for CCN(CC)c1ccc(CN2CC=C(c3ccc(F)cc3)CC2)cc1 ?
NSD2 inh: 54.1*; NS3 helicase inh: -34.7; DNMT1 block: -3.9

What do the screens show for `O=C(O)[C@H]1[C@H](CO)[C@H]2Cn3c(ccc(C4=CCCC4)c3=O)[C@@H]1N2C(=O)Cc1ccccn1`?
Casp6 inh: 1.9

Results for O=C(Cc1cccnc1)N1CCCCN2[C@H](CO)[C@@H](c3ccc(C#CC4CC4)cc3)[C@H]2C1 ?
Casp6 inh: -1.1

What do the screens show for `COc1ccc(CCC(=O)N2CCC3(CC2)OCCO3)cc1`?
NSD2 inh: -6.5; NS3 helicase inh: -2.8; DNMT1 block: 1.8

Results for C=C1C(=O)O[C@H]2C[C@@H](C)[C@@H]3C=CC(=O)[C@@]3(C)C[C@H]12 ?
Casp6 inh: 74.3*

What do the screens show for `C/C=C/c1ccc(C2[C@@H]3CN(C(=O)C4CC4)C[C@H]2N3)cc1` (stereo partly drawn)?
Casp6 inh: -2.0

How did O=C(Cc1ccncc1)N1CCCCN2[C@H](CO)[C@H](c3ccc(C#Cc4ccccc4F)cc3)[C@H]2C1 do in these assays?
Casp6 inh: 2.0

What do the screens show for `Cc1ccc(OCCn2cccc2/C=C2/C(=O)NC(=O)N(Cc3ccco3)C2=O)cc1`?
NSD2 inh: 14.8; NS3 helicase inh: 26.8; DNMT1 block: 60.6*; Casp6 inh: 76.2*

How did O=C1C(=O)c2ccccc2-c2ccccc21 do in these assays?
NS3 helicase inh: 15.0; DNMT1 block: 105.1*; Casp6 inh: 53.8*

What do the screens show for `O=C(O)[C@H]1[C@H](CO)[C@H]2Cn3c(ccc(-c4ccc(F)cc4)c3=O)[C@@H]1N2CC1CCCC1`?
Casp6 inh: -0.1

Results for O=C1CC=C2C3CC4N(CCC45c4ccccc4N1C25)CC3=CCO (stereo not drawn) ?
NSD2 inh: -1.6; DNMT1 block: 3.3; Casp6 inh: 0.7

How did Cc1cccc(N2C(=O)/C(=C/c3ccc(CN(CCC#N)S(C)(=O)=O)o3)C(=O)NC2=S)c1 do in these assays?
NS3 helicase inh: 18.8; DNMT1 block: 58.4*

Results for O=C1CC=C2C3CC4N(CCC45c4cc(O)c(O)cc4N1C25)CC3=CCBr (stereo not drawn) ?
NSD2 inh: 107.0*; DNMT1 block: 91.2*; Casp6 inh: 6.6

Results for O=C1CNC[C@@H]2[C@H](c3ccc(Br)cc3)[C@@H](CO)N12 ?
Casp6 inh: 2.0

What do the screens show for `CCC(CO)NC(=O)C1C=C2c3cccc4[nH]cc(c34)CC2N(C)C1` (stereo not drawn)?
NS3 helicase inh: -36.5; DNMT1 block: -18.5; Casp6 inh: 48.5*

Results for N#Cc1c(/N=C/c2c(O)n(Cc3ccco3)c(=O)[nH]c2=O)sc2c1CCCC2 ?
NSD2 inh: 25.3; NS3 helicase inh: 25.6; DNMT1 block: 66.8*

How did COC(=O)[C@@H]1[C@@H](CO)[C@@H]2Cn3c(ccc(-c4cccc(OC)c4)c3=O)[C@H]1N2CC1CC1 do in these assays?
Casp6 inh: -3.3

Results for COC(=O)[C@@H]1[C@@H](CO)[C@@H]2Cn3c(ccc(-c4ccc(F)cc4)c3=O)[C@H]1N2C(=O)c1ccccc1F ?
Casp6 inh: -0.1

Results for CC[C@H](C)[C@@H]1NC(=O)CNC(=O)c2csc(n2)[C@H](C(C)(C)O)OC(=O)C(C)(C)[C@H](CCCC(C)(Cl)Cl)OC(=O)c2csc1n2 ?
DNMT1 block: 4.9; Casp6 inh: 39.9*

What do the screens show for `CC(N)Cc1c[nH]c2ccc(OCc3cccs3)cc12` (stereo not drawn)?
DNMT1 block: 0.5; Casp6 inh: -3.3

What do the screens show for `CC(C)c1ccc(C(c2c(O)c3ccccc3oc2=O)c2c(O)c3ccccc3oc2=O)cc1`?
NSD2 inh: 9.9; DNMT1 block: 13.6; Casp6 inh: 66.3*
